Assay results as given in ChEMBL document CHEMBL1144139, “Immunosuppressive diterpenoids from Tripterygium wilfordii” (1999).
Calls of active or inactive are those of the source. The calls are words filed in the database; no cut-off is given here.

What was measured:
Type in all cases: functional
PBMC [1] = assay: Immunosuppressive activity against human PBMC assessed as inhibition of LPS-induced IL8 production at 10 ug/ml after 24 hrs by ELISA
Summary of the method: (§1)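 Heparinized whole blood from healthy volunteers, diluted to 30% in RPMI-1640 with penicillin/streptomycin, was mixed in equal volumes with LPS solution (3 µg/mL) and sample (3 mg/mL DMSO stock diluted 1:100; DMSO-only control). Incubated at 37 °C, 5% CO2. Supernatant cytokines measured by ELISA. Inhibition (%) = […] versus solvent control.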

PBMC [2] = assay: Immunosuppressive activity against human PBMC assessed as inhibition of LPS-induced TNFalpha production at 10 ug/ml after 24 hrs by ELISA; summary of the method: as §1
PBMC [3] = assay: Immunosuppressive activity against human PBMC assessed as inhibition of LPS-induced IL2 production at 10 ug/ml after 24 hrs by ELISA; summary of the method: as §1
PBMC [4] = assay: Immunosuppressive activity against human PBMC assessed as inhibition of LPS-induced IL4 production at 10 ug/ml after 24 hrs by ELISA; summary of the method: as §1
PBMC [5] = assay: Immunosuppressive activity against human PBMC assessed as inhibition of LPS-induced IFN-gamma production at 10 ug/ml after 24 hrs by ELISA; summary of the method: as §1
PBMC [6] = assay: Immunosuppressive activity against human PBMC assessed as inhibition of LPS-induced IL1-beta production at 10 ug/ml after 24 hrs by ELISA; summary of the method: as §1
PBMC [7] = assay: Immunosuppressive activity against human PBMC assessed as inhibition of LPS-induced IL1-beta production at 0.3 ug/ml after 24 hrs by ELISA
PBMC [8] = assay: Immunosuppressive activity against human PBMC assessed as inhibition of LPS-induced TNFalpha production at 0.3 ug/ml after 24 hrs by ELISA
PBMC [9] = assay: Immunosuppressive activity against human PBMC assessed as inhibition of LPS-induced IL4 production at 0.3 ug/ml after 24 hrs by ELISA
PBMC [10] = assay: Immunosuppressive activity against human PBMC assessed as inhibition of LPS-induced IL2 production at 0.3 ug/ml after 24 hrs by ELISA
PBMC [11] = assay: Immunosuppressive activity against human PBMC assessed as inhibition of LPS-induced IFN-gamma production at 0.3 ug/ml after 24 hrs by ELISA
PBMC [12] = assay: Immunosuppressive activity against human PBMC assessed as inhibition of LPS-induced IL8 production at 0.3 ug/ml after 24 hrs by ELISA

Row | Compound | inhibition at 10 µg/mL (PBMC [1]) [%] | inhibition at 10 µg/mL (PBMC [2]) [%] | inhibition at 10 µg/mL (PBMC [3]) [%] | inhibition at 10 µg/mL (PBMC [4]) [%] | inhibition at 10 µg/mL (PBMC [5]) [%] | inhibition at 10 µg/mL (PBMC [6]) [%] | Activity (PBMC [1]) | Activity (PBMC [2]) | Activity (PBMC [3]) | Activity (PBMC [4]) | Activity (PBMC [5]) | Activity (PBMC [6]) | other results
1 | C[C@@]12CCC[C@@](C)(C(=O)O)[C@@H]1CC[C@@]13C[C@@H](CC[C@H]12)[C@@H](CO)C3 | 4.2 | 0 | 35 | 56.2 | 34 | -6.1 |  |  |  |  |  |  | 
2 | C=C[C@]1(C)CC[C@@H]2[C@@]3(C)CCC[C@@](C)(C(=O)O)[C@@H]3CC[C@@]2(C)O1 | 65.2 | 49.9 | 100 | 95.4 | 94 | 36.1 |  |  |  |  |  |  | 
3 | C=C1C[C@H]2[C@@](C)(CO)C(=O)CC[C@]2(C)c2c(O)cc(C(C)C)c(OC)c21 |  |  |  |  |  |  | inactive | inactive | inactive | inactive | inactive | inactive | 
4 | CC(C)c1ccc2c(c1)CC[C@H]1[C@@](C)(CO)[C@@H](O)CC[C@]21C |  |  |  |  |  |  | inactive | inactive | inactive | inactive | inactive | inactive | 
5 | C[C@@]12CCC[C@@](C)(C(=O)O)[C@@H]1CC[C@@]13C[C@@H](CC[C@H]12)[C@](C)(O)C3 |  |  |  |  |  |  | inactive | inactive | inactive | inactive | inactive | inactive | 
6 | C[C@]12C=CC(=O)C=C1CC[C@@H]1[C@@H]2[C@@H](O)C[C@@]2(C)[C@H]1CC[C@]2(O)C(=O)CO [PREDNISOLONE] |  |  |  |  |  |  |  |  |  |  |  |  | inhibition at 0.3 µg/mL (PBMC [7]): 88.5%; inhibition at 0.3 µg/mL (PBMC [8]): 88.5%; inhibition at 0.3 µg/mL (PBMC [9]): 96.1%; inhibition at 0.3 µg/mL (PBMC [10]): 93.9%; inhibition at 0.3 µg/mL (PBMC [11]): 95.4%; inhibition at 0.3 µg/mL (PBMC [12]): 90.3%
7 | C[C@@]1(O)C[C@@]23CC[C@H]4[C@@]5(CCC[C@]4(C)C(=O)OC5)[C@@H]2CC[C@H]1C3 [TRIPTERIFORDIN] | 96.6 | 76.8 | 97.9 | 95.7 | 98.6 | 75.7 |  |  |  |  |  |  | 
8 | C=C1C[C@H]2[C@@](C)(CO)C(=O)CC[C@]2(C)c2cc(O)c(C(C)C)cc21 [TRIPTOBENZENE M] | -29.1 | 7.5 | 55.6 | 40.1 | 54.1 | 13.5 |  |  |  |  |  |  | 
9 | CC(C)c1ccc2c(c1)C(=O)C[C@H]1[C@@](C)(CO)C(=O)CC[C@]21C [TRIPTOBENZENE N] | 15.4 | 13.3 | 64.5 | -52.2 | 42.3 | 37.9 |  |  |  |  |  |  | 
10 | C=C1C[C@H]2[C@@](C)(CO)[C@@H](O)CC[C@]2(C)C2=C1C(=O)C(C(C)C)=CC2=O [TRIPTOQUINONE C] | -24.6 | -29.5 | 64 | 66.4 | 89 | 16.4 |  |  |  |  |  |  | 
